Assay results taken from ChEMBL document CHEMBL6134796, “Development and Evaluation of Indole-Based Phospholipase D Inhibitors for Lung Cancer Immunotherapy” (J Med Chem, 2025).
Active and inactive are the calls of the source. The rule behind the calls is not given here.

How the values were obtained:
[1] = system: A549; assay: Induction of apoptosis in human A549 cells increase in caspase-3 level; assay type: functional, cell-based
Summary of the method: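 Cells plated at about 40% density and treated at 10 μM for 48 h, with Ac-DEVD-CHO as the caspase-3 inhibitor control. Incubated with 1 μM NucView 488 caspase-3 substrate in PBS for 30 min at room temperature. Stained with 1 μM Hoechst 33342 and fluorescence quantified on a plate reader.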

[2] = system: A549; assay: Induction of apoptosis in human A549 cells measured up to 48 hrs in presence of gemcitabine by Annexin V-FITC and PI staining based flow cytometry analysis; assay type: functional, cell-based
Summary of the method: (§1)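 A549 cells given compound, gemcitabine, or both. Apoptosis assessed by PI staining, annexin V flow cytometry, cleaved PARP immunoblot, and caspase-3 activity. For caspase-3: drugs at 10 μM for 48 h, then 1 μM NucView 488 substrate for 30 min, with 1 μM Hoechst 33342, read by plate fluorescence.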

[3] = molecular target: T1, Phospholipase D1 (Mus musculus) (UniProt Q9Z280); assay: In vivo inhibition of PLD1 in male C57BL/6 mouse allografted with mouse Lewis lung carcinoma cell line assessed as decrease in CD163+ anti-inflammatory M2 macrophage population at 10 mg/kg, po by immunofluorescence analysis; assay type: functional, organism-based
T1 sequence (whole entry): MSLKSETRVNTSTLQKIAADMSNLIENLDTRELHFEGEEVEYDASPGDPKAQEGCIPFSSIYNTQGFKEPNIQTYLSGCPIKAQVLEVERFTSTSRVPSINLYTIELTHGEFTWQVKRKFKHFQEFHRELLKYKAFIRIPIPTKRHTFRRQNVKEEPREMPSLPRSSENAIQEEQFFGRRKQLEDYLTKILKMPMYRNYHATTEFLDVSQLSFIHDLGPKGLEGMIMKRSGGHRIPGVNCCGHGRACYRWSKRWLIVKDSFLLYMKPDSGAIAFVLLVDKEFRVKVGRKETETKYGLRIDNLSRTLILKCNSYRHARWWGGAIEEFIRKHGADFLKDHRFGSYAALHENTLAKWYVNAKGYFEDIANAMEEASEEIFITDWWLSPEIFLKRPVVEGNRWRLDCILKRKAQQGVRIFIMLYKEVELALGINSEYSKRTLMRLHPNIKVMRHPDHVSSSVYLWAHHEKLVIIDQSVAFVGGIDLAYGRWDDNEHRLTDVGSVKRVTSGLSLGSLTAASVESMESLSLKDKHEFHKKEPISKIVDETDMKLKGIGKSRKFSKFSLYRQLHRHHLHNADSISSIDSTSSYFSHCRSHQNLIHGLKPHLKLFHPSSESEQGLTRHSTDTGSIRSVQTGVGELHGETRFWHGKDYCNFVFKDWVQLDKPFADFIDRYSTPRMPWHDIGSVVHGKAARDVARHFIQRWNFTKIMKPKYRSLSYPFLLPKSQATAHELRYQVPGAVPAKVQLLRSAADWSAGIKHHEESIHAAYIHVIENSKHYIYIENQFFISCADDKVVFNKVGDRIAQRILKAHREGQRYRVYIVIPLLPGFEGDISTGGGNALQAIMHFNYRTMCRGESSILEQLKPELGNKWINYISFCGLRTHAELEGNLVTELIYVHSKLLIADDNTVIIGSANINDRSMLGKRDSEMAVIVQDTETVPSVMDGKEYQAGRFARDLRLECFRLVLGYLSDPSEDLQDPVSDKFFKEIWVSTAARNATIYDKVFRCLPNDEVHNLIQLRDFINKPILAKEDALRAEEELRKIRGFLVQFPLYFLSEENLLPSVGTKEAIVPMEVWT
Summary of the method: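 Same LLC syngeneic C57BL/6 model, 10 mg/kg PO every other day for 3 weeks. Tumor tissues were stained by immunofluorescence for CD80+ and CD163+ cells, CD8+ T cells, and CD4+/IL-17+ and Treg populations. Nuclei were counterstained with 1 μM Hoechst 33342 and imaged by confocal microscopy.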

[4] = system: A549 (human); assay: Cytotoxicity against human A549 cells assessed as decrease in cell growth by WST-1 assay; details: time 2-48 hrs
[5] = system: A549; assay: Inhibition of PLD1 F614A mutant (unknown origin) overexpressed in human A549 cells; assay type: cell-based
Summary of the method: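 A549 cells transfected with wild-type PLD1, PLD1 mutants (L425A, F614A, F789A) or PLD2, then compound-treated. PLD activity measured as [3H]phosphatidylbutanol formed in the presence of 1-butanol after [3H]myristic acid labeling, expressed as % of total lipid cpm. At least three independent experiments.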

[6] = system: Lewis lung carcinoma cell line; assay: Antitumor activity against mouse Lewis lung carcinoma cell line allografted in male C57BL/6 mouse model assessed as reduction in tumor formation at 10 mg/kg, po measured every other day for 3 weeks; assay type: functional, organism-based
Summary of the method: (§2)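 Syngeneic model: 6-week-old male C57BL/6 mice given 3 × 10^5 LLC cells in 50 μL PBS subcutaneously in the flank. At day 7, mice were randomized to vehicle PO daily or 10 mg/kg PO every other day for 3 weeks. Caliper volume was taken every 2 days as ([…])/2, with tumor weight at end. Spleen size and weight were recorded. Ki67 and cleaved caspase-3 were scored by IHC (DAB, hematoxylin).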

[7] = system: A549; assay: Induction of apoptosis in human A549 cells assessed as increase in cleaved PARP activity measured up to 48 hrs in presence of gemcitabine by flow cytometry analysis; assay type: functional, cell-based; summary of the method: as §1
[8] = system: A549; assay: Inhibition of cell proliferation in human A549 cells assessed as reduction in Ki-67 expression; assay type: functional, cell-based
Summary of the method: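 A549 cells immunostained for Ki67 with fluorescent secondary antibody; nuclei counterstained with 1 μM Hoechst 33342; confocal imaging; at least three independent experiments, mean ± SEM.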

[9] = system: A549; assay: Inhibition of cell invasion in human A549 cells measured after 24 hrs by crystal violet staining based light microscopic analysis; assay type: functional
[10] = system: A549; assay: Inhibition of cell migration in human A549 cells measured after 24 hrs by crystal violet staining based light microscopic analysis; assay type: functional
[11] = system: Lewis lung carcinoma cell line; assay: Antitumor activity against mouse Lewis lung carcinoma cell line allografted in male C57BL/6 mouse model assessed as increase in caspase 3 expression at 10 mg/kg, po measured every other day for 3 weeks by IHC analysis; assay type: functional, organism-based; summary of the method: as §2
[12] = system: Lewis lung carcinoma cell line; assay: Antitumor activity against mouse Lewis lung carcinoma cell line allografted in male C57BL/6 mouse model assessed as reduction in […] expression at 10 mg/kg, po measured every other day for 3 weeks by IHC analysis
[13] = molecular target: T1, Phospholipase D1 (Mus musculus); assay: In vivo inhibition of PLD1 in male C57BL/6 mouse allografted with mouse Lewis lung carcinoma cell line assessed as reduction in CD24 expression at 10 mg/kg, po by immunofluorescence analysis; assay type: functional, organism-based
[14] = system: A549; assay: Induction of apoptosis in human A549 cells assessed as increase in caspase-3 activity measured up to 48 hrs in presence of gemcitabine […]; assay type: functional, cell-based; summary of the method: as §1
[15] = system: A549; assay: Upregulation of CRT expression in human A549 cells by flow cytometry analysis; assay type: functional, cell-based
Summary of the method: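 A549 cells treated with compound; surface "eat-me" and "don't eat-me" signal proteins measured by flow cytometry; at least three independent experiments, mean ± SEM.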

[16] = system: A549; assay: Cytotoxicity against human A549 cells assessed as inhibition of cell growth incubated for 48 hrs by WST-1 assay; assay type: functional, cell-based; details: A549, 48 h

**Q.** With `O=C(CCc1c[nH]c2ccccc12)Nc1cc(C(F)(F)F)cc(C(F)(F)F)c1` as the molecule, how does the Activity [1] read?
**A.** The Activity was “Active”.

**Q.** What about the Activity [2] of the same molecule?
**A.** The Activity was “Active”.

**Q.** And the inhibition [3]?
**A.** The inhibition was “Active”.

**Q.** What about the Activity [4] of the same molecule?
**A.** Its Activity is “Time-dependent-effect”.

**Q.** What about the inhibition [5] of the same molecule?
**A.** Its inhibition is “inactive”.

**Q.** And the Activity [6]?
**A.** Its Activity is “Active”.

**Q.** What about the Activity [7] of the same molecule?
**A.** The Activity was “Active”.

**Q.** What about the inhibition [8] of the same molecule?
**A.** The inhibition was “Active”.

**Q.** And the inhibition [9]?
**A.** Its inhibition is “Active”.

**Q.** And the inhibition [10]?
**A.** The inhibition was “Active”.

**Q.** And the Activity [11]?
**A.** The Activity was “Active”.

**Q.** And the Activity [12]?
**A.** The Activity was “Active”.

**Q.** And the inhibition [13]?
**A.** The inhibition was “Active”.

**Q.** What about the Activity [14] of the same molecule?
**A.** The Activity was “Active”.

**Q.** What about the Activity [15] of the same molecule?
**A.** Its Activity is “Active”.

**Q.** And the IC50 [16]?
**A.** The IC50 was 18 µM.
